An excerpt weighted towards active compounds, which were near 3.4% of everything screened.
IMP-1 inhibitor – inhibitors of Pseudomonas aeruginosa IMP-1 metallo-beta-lactamase; purified IMP-1, nitrocefin hydrolysis, epi-absorbance fluorescence; inhibition, % at 5.6 µM; 290,000 tested, 0.45% active; AID 1556;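 active means inhibition above the mean plus 3 SD of all compounds in the same screening run, cut at about 4.5% in these data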;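 further: 0% = IMP-1 with DMSO and 100% = DMSO wells lacking enzyme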
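Assay system: purified IMP-1; Quantity: IMP-1 0.2 nM before substrate addition; Medium: HEPES buffer pH 7.1 with ZnSO4 and Brij 35; Incubation: 15 min enzyme–compound preincubation, then 25 min nitrocefin reaction, 25 °C; Signal: fluorescence quenching readout, ex 480/em 530 nm; Controls: DMSO with and without IMP-1; Repeats: singlicate testing.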
CHT PAM – allosterically activates the human high affinity choline transporter; 310,000 tested, 0.49% active; Q9GZV3; CHT-expressing cells, membrane potential dye, choline EC20; stronger effect = higher value; LV-AA mutant CHT in HEK293 cells; B-score at 10 µM; AID 488977;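 active means initial fluorescence not abnormally high and integrated response B-score, plate-corrected, over 3 SD above library mean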
TMEM16A inh – mouse TMEM16A channel inhibition, primary screen; 310,000 tested, 1.2% active; HEK293 TMEM16A/YFP iodide influx fluorescence, ionomycin; normalized B-score (activity score, 25-100; higher = stronger inhibition) at 10 µM;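 active means ratio plate-corrected score three or more library SD toward inhibition, starting fluorescence score within five deviations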;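 further: score derived from kinetic fluorescence span divided by baseline fluorescence per well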
Target sequence (Q8BHY3 whole entry, looked up): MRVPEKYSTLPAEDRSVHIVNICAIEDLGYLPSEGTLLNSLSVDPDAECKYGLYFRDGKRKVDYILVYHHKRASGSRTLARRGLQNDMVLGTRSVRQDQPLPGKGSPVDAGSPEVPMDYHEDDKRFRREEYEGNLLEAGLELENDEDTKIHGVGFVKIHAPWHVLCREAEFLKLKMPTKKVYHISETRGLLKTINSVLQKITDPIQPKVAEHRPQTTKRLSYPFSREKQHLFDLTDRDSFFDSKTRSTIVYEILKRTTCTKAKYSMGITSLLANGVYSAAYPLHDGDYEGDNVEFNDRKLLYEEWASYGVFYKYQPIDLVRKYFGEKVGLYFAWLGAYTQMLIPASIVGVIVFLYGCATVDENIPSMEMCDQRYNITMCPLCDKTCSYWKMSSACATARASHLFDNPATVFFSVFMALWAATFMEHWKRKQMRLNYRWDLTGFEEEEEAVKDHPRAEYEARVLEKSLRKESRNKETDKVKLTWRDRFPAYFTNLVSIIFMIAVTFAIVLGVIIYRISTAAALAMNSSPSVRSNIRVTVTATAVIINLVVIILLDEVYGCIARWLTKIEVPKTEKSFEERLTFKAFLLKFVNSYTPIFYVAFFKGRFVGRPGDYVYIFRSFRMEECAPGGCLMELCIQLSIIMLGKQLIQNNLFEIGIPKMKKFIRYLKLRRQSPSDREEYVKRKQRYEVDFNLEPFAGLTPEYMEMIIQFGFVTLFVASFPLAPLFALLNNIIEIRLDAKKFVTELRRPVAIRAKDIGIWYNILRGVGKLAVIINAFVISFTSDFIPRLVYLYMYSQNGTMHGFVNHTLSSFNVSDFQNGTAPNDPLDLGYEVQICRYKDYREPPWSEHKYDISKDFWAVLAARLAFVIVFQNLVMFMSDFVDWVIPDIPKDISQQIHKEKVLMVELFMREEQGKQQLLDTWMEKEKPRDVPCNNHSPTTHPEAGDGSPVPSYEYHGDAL
CHT block – human CHT choline transport inhibition | Q9GZV3 | CHT-expressing cells, membrane potential dye, choline response; stronger effect = lower value | B-score at 10 µM | 310,000 tested, 0.86% active;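 active means B-score over 3 SD under the library average, and starting fluorescence ratio not unusually high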;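 further: choline stimulus applied at its EC90 after an EC20 pre-addition; B-score computed on integrated fluorescence ratio after choline addition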
TMEM16A act – activators or potentiators of mouse TMEM16A chloride channel; HEK293 TMEM16A/YFP-H148Q/I152L, iodide quench fluorescence; stronger effect = lower value; Q8BHY3; AID 623877; 340,000 tested, 0.3% active; B-score at 10 µM;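 active means fluorescence-ratio B-score plate-corrected deviation score at least 3 library SD below zero, with starting fluorescence score within 5 deviations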;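 further: channel opened by trigger with iodide after compound preincubation; score built on the fluorescence ratio of max minus min over baseline; more negative score means more quench and so TMEM16A activation or potentiation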
VIM-2 inh – inhibitors of Pseudomonas aeruginosa VIM-2 metallo-beta-lactamase; 290,000 tested, 0.89% active; inhibition, % at 5.6 µM; purified VIM-2, nitrocefin hydrolysis, epi-absorbance fluorescence;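 active means inhibition above the mean of all tested compounds plus 3 SD, cutoff set per screening run, cut at about 7.5% in these data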;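 further: red hydrolysis product quenches plate fluorescence so inhibitors raise well fluorescence; 0% = enzyme with DMSO and 100% = DMSO without enzyme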
* hit, by the source's call; i = inactive; . = no result given.

SMILES	IMP-1 inhibitor	CHT PAM	TMEM16A inh	CHT block	TMEM16A act	VIM-2 inh
CCCCCn1c(N2CCC(Cc3ccccc3)CC2)nc2c1c(=O)[nH]c(=O)n2C	-3.7	i	100*	i	i	-2.0
O=C(Nc1ccc2ccccc2c1)c1cccc2ccccc12	.	.	.	.	i	.
O=C(CSc1nc2nc(-c3cccs3)cc(C(F)(F)F)c2c(=O)[nH]1)Nc1c(F)c(F)c(F)c(F)c1F	-3.5	i	100*	i	i	-3.0
O=[N+]([O-])c1cccc(-c2nc(-c3cccs3)c(-c3cccs3)[nH]2)c1	0.2	i	i	i	i	-1.7
C/C(=N\Nc1ccc2nncn2n1)c1cccs1	0.1	i	i	i	i	0.4
CC(=O)c1ccc(OCc2cc(C(=O)N3CCC(Oc4ccccc4C)CC3)no2)cc1	2.7	i	100*	i	i	3.1
CCC(C)c1c(O)nc(SCC(=O)Nc2ccccc2)[nH]c1=O (stereo unspecified)	-2.4	i	i	i	i	-1.4
COc1ccccc1/C=C/C=c1\sc2nc(=O)c(Cc3ccccc3)nn2c1=O	7.9*	i	i	i	i	0.7
N#C/C(=C(/O)c1ccc2c(c1)OCO2)c1nc2cc(C(F)(F)F)ccc2s1	-4.8	i	100*	-8.31*	i	-3.8
Cc1coc2c(C)c3oc(=O)c(CCC(=O)NCCCN4CCOCC4)c(C)c3cc12	-0.9	i	i	i	i	10.7*
CCCOC(=O)c1ccc(Oc2c(-c3ccc(O)cc3O)n[nH]c2C)cc1	-1.5	i	25*	i	i	-1.0
Cc1ccccc1NC(=O)Cc1nc(COC(=O)c2ccc(O)cc2O)cs1	-1.7	i	i	i	i	-1.2
COc1ccc(C2=NO[C@@H]3C(=O)N(c4ccc(C)cc4C)C(=O)[C@H]23)cc1OC	-0.3	i	i	i	i	-1.9
COc1ccc(C2C3=C(N=C4SCC(=O)N42)c2ccccc2CC3)cc1OC (stereo unspecified)	5.9*	i	i	i	i	-2.0
CCOC(=O)c1sc2nc3c(SCCC#N)cc(C(=O)c4cc(F)ccc4O)cn3c(=O)c2c1C	-2.6	i	i	i	i	-5.0
C/C(=N\NC(=O)c1cccc(C)c1O)c1ccc(NC(=O)Cc2ccccc2)cc1	-3.3	i	i	i	i	-5.6
CS(=O)(=O)N1CCN(c2ccccc2NC(=O)Cc2ccc(Cl)cc2)CC1	-2.5	i	i	i	-24.8*	-2.1
CN(C)CCCNCCCCNC(=O)/C=N/O	-2.5	i	i	i	i	-2.1
Cc1ccc(Cn2c(C3CCCN3c3nc(C)cs3)nc3cc(C(F)(F)F)ccc32)cc1 (stereo unspecified)	-3.8	i	i	i	i	-4.9
N#C/C(=N\Nc1cccc(C(F)(F)F)c1)C(=O)c1csc(-c2cccnc2)n1	-2.3	i	100*	i	i	-2.8
O=C(C=Cc1cccs1)c1ccccc1	.	.	.	.	i	.
Cc1cc2c(cc1S(=O)(=O)Nc1cccc(C)c1C)n(C)c(=O)c(=O)n2C	-2.9	i	i	i	i	-2.2
COc1ccc(-c2cc3c(=O)n(CC(=O)NCCCc4ccccc4)ncn3n2)cc1	14.8*	i	i	i	i	-0.2
CCOc1ccc(C(=O)OCC(=O)Nc2cccnc2Cl)cc1OCC	.	.	.	.	i	.
Cc1coc2c(C)c3oc(=O)c(CCC(=O)N4C[C@H]5C[C@@H](C4)c4cccc(=O)n4C5)c(C)c3cc12	-3.0	i	i	i	i	7.7*
SMILES	IMP-1 inhibitor	CHT PAM	TMEM16A inh	CHT block	TMEM16A act	VIM-2 inh
COc1cc2ccccc2cc1C(=O)N(CCN(C)C)c1nc2ccc(Br)cc2s1	-5.1	i	i	i	i	-2.8
N#Cc1ccccc1Cn1c(=O)n(Cc2ccc(C(=O)NCc3ccco3)cc2)c(=O)c2sccc21	7.0*	i	i	i	i	-0.5
CN1CCN(c2ccc(NC(=S)NC(=O)c3cccc4c(Cl)cccc34)cc2)CC1	-1.6	i	i	i	i	8.3*
Cc1ccc(C(=O)C(c2ccccc2)N2Cc3ccccc3C2=N)cc1 (stereo unspecified)	0.3	i	100*	i	i	-0.3
Oc1c(C=Nc2cccc3cccnc23)sc2ccccc12	-2.2	i	i	i	.	9.7*
O=C(CN(c1ccccc1F)S(=O)(=O)c1ccccc1)NC1CCCCCC1	-4.0	i	i	i	i	-5.7
Cn1c(=O)n(C)c2cc([N+](=O)[O-])c(N3CCN(S(C)(=O)=O)CC3)cc21	-4.1	i	i	i	i	-0.5
CC(C)Cc1nnc(NC(=O)CCS(=O)(=O)c2ccc(Cl)cc2)s1	-2.4	i	i	i	i	8.7*
Cc1ccc(NC(=O)c2ccc(F)cc2)cc1S(=O)(=O)N1CCCCCC1	-0.8	i	i	i	i	0.3
Cc1cccc(/C=N/n2c(-c3cc(-c4ccccc4)n[nH]3)n[nH]c2=S)c1	-2.9	i	i	i	-6.63*	0.0
O=c1[nH]c(/C=C/c2ccc(Cl)cc2Cl)c([N+](=O)[O-])c(=O)[nH]1	-2.3	i	i	i	i	0.5
NS(=O)(=O)c1ccc(NC(=S)NC(=O)c2ccc(-c3ccccc3)cc2)cc1	5.5*	i	i	i	i	0.3
O=S(=O)(c1ccc(Cl)c(S(=O)(=O)N2CCCC2)c1)N1CCCC1	-3.5	i	i	i	i	0.7
O=C(O)C1CSC2c3ccccc3C(=O)N12 (stereo unspecified)	10.5*	i	i	i	i	-3.0
CN1CCN(S(=O)(=O)c2ccc(NC(=S)NC(=O)c3ccc(Cl)cc3)cc2)CC1	-2.4	.	.	.	i	27.4*
COc1ccccc1N=C(C)C1=C(O)CSC1=O	5.6*	i	i	i	i	-3.0
O=C(NCCOc1nc(N2CCCCC2)nc(N2CCCCC2)n1)Nc1ccccc1	-2.9	i	i	i	i	-1.0
O=C(Nc1ccncc1)c1cccc(S(=O)(=O)N2CCCC2)c1	-2.3	i	i	i	i	-1.4
Cc1ccc2c(CN3CCN(CCO)CC3)cc(=O)oc2c1	-3.7	i	i	i	i	3.3
CCc1cc(C(=O)NC2CCCN(Cc3ccccc3F)C2)n(C)n1 (stereo unspecified)	2.4	i	i	i	i	0.1
C/C(=N\NC(=O)c1c(Cl)c(C)nn1C)c1cccc(NC(=O)C2CCCC2)c1	-1.9	i	i	i	i	-0.1
CCN(CC)c1ccc(/C=N/NC(=O)CNC(=O)C2COc3ccccc3O2)c(O)c1 (stereo unspecified)	-5.8	i	i	i	i	-3.5
Cc1nn(CC(=O)N2CCN(C)CC2)c(=O)c2c1sc1ccccc12	-4.4	i	i	i	i	10.9*

Bioassay records as filed in PubChem.
